Experimental findings from ChEMBL document CHEMBL1649062, “Integration of lead optimization with crystallography for a membrane-bound ion channel target: discovery of a new class of AMPA receptor positive allosteric modulators” (J Med Chem, 2011) are described below.

A short description of data set [1]: Blood Clearance in rat at 3 mg/kg, po. On the set-up: dose 3 mg/kg, route oral. Format: ADME, organism-based. The following applies: whole blood. The essentials: (§1)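 Rats dosed orally at 3 mg/kg; blood sampled via the hepatic portal vein and heart. Estimated clearance derived from in vivo hepatic extraction, taking rat liver blood flow as 85 (mL/min)/kg.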
A short description of data set [2]: Plasma protein binding in rat at 3 mg/kg, po. Format: ADME, organism-based. The following applies: read-out: PPB (converted). The arrangement: dose 3 mg/kg, route oral.
A short description of data set [3]: Kinetic solubility of the compound in phosphate buffered saline of pH 7.4. In kind it is physicochemical. In a few lines: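 Kinetic solubility: 10 mM DMSO stock, 5 μL diluted to 100 μL with pH 7.4 phosphate-buffered saline, equilibrated 1 h at room temperature, filtered, filtrate quantified by calibrated flow-injection chemiluminescent nitrogen detection.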

Data set [4] in a line: Cmax in rat blood at 3 mg/kg, po. The following applies: whole blood. In kind it is ADME, organism-based. On the set-up: dose 3 mg/kg, route oral.
For data set [5], the system named is Brain. Nature of the data set: Brain tissue binding in rat at 3 mg/kg, po. In kind it is ADME, organism-based. The arrangement: dose 3 mg/kg, route oral. The following applies: in vivo.
Data set [6] is described as follows: Apparent permeability of the compound. The following applies: not told. In kind it is ADME. The essentials: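 Artificial membrane permeability: donor holds 10 mM sample in pH 7.05 phosphate buffer with 0.5% hydroxypropylcyclodextrin. Membrane is 1.8% phosphatidylcholine and 1% cholesterol in decane. Donor and acceptor concentrations measured by LCMS after 3 h at room temperature; permeability expressed in nm/s.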

A short description of data set [7]: AUC (0 to t) in rat blood at 3 mg/kg, po. Format: ADME, organism-based. On the set-up: dose 3 mg/kg, route oral. The following applies: whole blood.
The nature of data set [8]: Distribution coefficient, log D of the compound at pH 7.4. Format: physicochemical. The following applies: octanol/water.
The target in data set [9] is Cytochrome P450 2C9 (Homo sapiens, UniProt P11712). Nature of the data set: Inhibition of human CYP2C9 by fluorescence assay. In kind it is ADME. In a few lines: (§2)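 Recombinant human CYP bactosomes (0.1 mg/mL) in 50 mM potassium phosphate pH 7.4, preincubated 10 min at 37 °C with test compound (0.1-10 μM, 7 concentrations) and fluorogenic substrate. Substrates: ethoxyresorufin 0.5 μM (1A2), FCA 50 μM (2C9), BMC 10 μM (2C19), MMC 10 μM (2D6), DEF 1 μM or 7-BQ 25 μM (3A4). Reaction started with NADPH regenerating system; metabolite formation read over 10 min. IC50 from percent of control rate; miconazole control; triplicate.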

Data set [10] deals with T1, Glutamate receptor 2 (Homo sapiens, UniProt P42262). Briefly: Allosteric modulation of human recombinant GluA2 receptor flip isoform expressed in HEK293 cells assessed as potentiation of glutamate-induced calcium influx by Fluo-4/FLIPR method relative to cyclothiazide. Format: cell-based. The essentials:
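Stable GluA2 flip (unedited) cells seeded to confluence 2-3 days before assay; washed in HEPES buffer (145 NaCl, 5 KCl, 2 CaCl2, 1 MgCl2, 5.5 glucose, pH 7.3), loaded with 2 μM Fluo4-AM 60 min at room temperature. FLIPR dual addition: compound 5 min before 100 μM glutamate; fluorescence rise expressed against maximal cyclothiazide response, fitted pEC50 and Asym max; n ≥ 3.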

Data set [11] concerns the target Cytochrome P450 2C19 (Homo sapiens, UniProt P33261). Briefly: Inhibition of human CYP2C19 by fluorescence assay. In kind it is ADME. The essentials:
as §2

For data set [12], the target named is T1, Glutamate receptor 2. Nature of the data set: Allosteric modulation of human recombinant GluA2 receptor flip isoform expressed in HEK293 cells assessed as potentiation of glutamate-induced calcium influx by Fluo-4/FLIPR method. Format: cell-based. In a few lines:
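Stable GluA2 flip (unedited) cell line grown in DMEM/F12 with 10% FBS and seeded to confluence 2-3 days before use. Cells washed in HEPES buffer (pH 7.3) and loaded with 2 μM Fluo-4 AM for 60 min at room temperature. On FLIPR, compound was added 5 min before 100 μM glutamate. pEC50 and asymptotic maximum are relative to the maximal response to cyclothiazide, n ≥ 3.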

In data set [13] the target is Cytochrome P450 3A4 (Homo sapiens, UniProt P08684). Nature of the data set: Inhibition of human CYP3A4 by fluorescence assay. In kind it is ADME. In a few lines: as §2
Data set [14] has as its target Cytochrome P450 2D6 (Homo sapiens, UniProt P10635). Briefly: Inhibition of human CYP2D6 by fluorescence assay. In kind it is ADME. In a few lines: as §2
In data set [15] the target is T2, Cytochrome P450 1A2 (Homo sapiens, UniProt P05177).
T2 sequence (P05177 whole entry): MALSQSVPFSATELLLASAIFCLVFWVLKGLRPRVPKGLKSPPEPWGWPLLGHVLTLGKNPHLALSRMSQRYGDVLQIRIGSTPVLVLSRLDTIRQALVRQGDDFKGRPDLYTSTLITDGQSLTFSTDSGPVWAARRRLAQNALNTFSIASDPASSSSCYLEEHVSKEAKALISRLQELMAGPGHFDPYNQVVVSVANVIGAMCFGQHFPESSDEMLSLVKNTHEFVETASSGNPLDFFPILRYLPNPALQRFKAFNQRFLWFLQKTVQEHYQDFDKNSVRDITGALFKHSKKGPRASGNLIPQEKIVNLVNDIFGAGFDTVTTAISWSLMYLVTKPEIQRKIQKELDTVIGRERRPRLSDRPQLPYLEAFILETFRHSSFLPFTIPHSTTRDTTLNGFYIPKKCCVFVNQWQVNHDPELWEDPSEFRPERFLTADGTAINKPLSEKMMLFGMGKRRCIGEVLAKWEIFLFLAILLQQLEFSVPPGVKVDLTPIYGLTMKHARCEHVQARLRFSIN
Nature of the data set: Inhibition of human CYP1A2 by fluorescence assay. Format: ADME. In a few lines:
as §2

Data set [16] in a line: Clearance in rat at 3 mg/kg, po. In kind it is ADME, organism-based. The arrangement: dose 3 mg/kg, route oral. The following applies: in vivo. In a few lines: as §1
The nature of data set [17]: Distribution coefficient, log D of the compound. Format: physicochemical. The following applies: octanol/water.
A short description of data set [18]: in vivo. The following applies: rat, brain and blood, po, 3 mg/kg.
Data set [19] in a line: Cmax in rat at 3 mg/kg, po. The arrangement: dose 3 mg/kg, route oral. The following applies: in vivo. Format: ADME, organism-based.
Data set [20] can be described thus: AUC ( 0 to t) in rat at 3 mg/kg, po. Format: ADME, organism-based, Plasma. The arrangement: dose 3 mg/kg, route oral. The following applies: plasma.
A short description of data set [21]: Inhibition of human CYP450 by fluorescence assay. In kind it is ADME. The essentials:
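Recombinant human CYP1A2, 2C9, 2C19, 2D6 and 3A4 bactosomes (0.1 mg/mL protein) preincubated 10 min at 37 °C in 50 mM potassium phosphate pH 7.4 with test compound (0.1–10 μM, methanol 3–4.5% final) and fluorogenic probe: ethoxyresorufin 0.5 μM (1A2), FCA 50 μM (2C9), BMC 10 μM (2C19), MMC 10 μM (2D6), DEF 1 μM or 7-BQ 25 μM (3A4). NADPH-regenerating system added; fluorescent metabolite read 10 min; rate as % control; IC50 fitted; triplicate.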

The subject of data set [22] is Brain. Briefly: Drug level in Lister Hooded rat assessed per gram of tissue at 150 mg/kg, ip. Format: ADME, organism-based. The arrangement: dose 150 mg/kg, route intraperitoneal. The following applies: in vivo. In a few lines: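 Male Lister Hooded rats pretreated 30 min before the maximal electroshock threshold test with compound or saline vehicle; picrotoxin served as positive control. Corneal current applied, CC50 about 60-70 mA, 0.1 ms. Brain levels measured in satellite rats sampled immediately after testing.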

The test system of data set [23] is Rattus norvegicus. Briefly: Neurotoxicity in Lister Hooded rat assessed proconvulsant effect at 150 mg/kg, ip by MEST test. Format: toxicity, organism-based. The arrangement: dose 150 mg/kg, route intraperitoneal. The following applies: in vivo. In a few lines: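 Male Lister Hooded rats pretreated with compound, saline vehicle or picrotoxin 30 min before corneal electroshock (CC50 about 60–70 mA, 0.1 ms); tonic and tonic-clonic seizure threshold scored; brain concentrations taken from satellite rats sampled right after testing.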

Data set [24] has as its system Rattus norvegicus. Briefly: Cognitive enhancing effect in Wistar rat assessed as reversal of scopolamine-induced amnesic deficit at 10 to 30 mg/kg, ip by passive avoidance test.

Values after ≈ are worked out from the molar mass of the structure shown. Active and inactive are the calls of the source. A value given as a limit tells only on which side of the number the result lay.

T1 sequence (P42262 whole entry, canonical isoform): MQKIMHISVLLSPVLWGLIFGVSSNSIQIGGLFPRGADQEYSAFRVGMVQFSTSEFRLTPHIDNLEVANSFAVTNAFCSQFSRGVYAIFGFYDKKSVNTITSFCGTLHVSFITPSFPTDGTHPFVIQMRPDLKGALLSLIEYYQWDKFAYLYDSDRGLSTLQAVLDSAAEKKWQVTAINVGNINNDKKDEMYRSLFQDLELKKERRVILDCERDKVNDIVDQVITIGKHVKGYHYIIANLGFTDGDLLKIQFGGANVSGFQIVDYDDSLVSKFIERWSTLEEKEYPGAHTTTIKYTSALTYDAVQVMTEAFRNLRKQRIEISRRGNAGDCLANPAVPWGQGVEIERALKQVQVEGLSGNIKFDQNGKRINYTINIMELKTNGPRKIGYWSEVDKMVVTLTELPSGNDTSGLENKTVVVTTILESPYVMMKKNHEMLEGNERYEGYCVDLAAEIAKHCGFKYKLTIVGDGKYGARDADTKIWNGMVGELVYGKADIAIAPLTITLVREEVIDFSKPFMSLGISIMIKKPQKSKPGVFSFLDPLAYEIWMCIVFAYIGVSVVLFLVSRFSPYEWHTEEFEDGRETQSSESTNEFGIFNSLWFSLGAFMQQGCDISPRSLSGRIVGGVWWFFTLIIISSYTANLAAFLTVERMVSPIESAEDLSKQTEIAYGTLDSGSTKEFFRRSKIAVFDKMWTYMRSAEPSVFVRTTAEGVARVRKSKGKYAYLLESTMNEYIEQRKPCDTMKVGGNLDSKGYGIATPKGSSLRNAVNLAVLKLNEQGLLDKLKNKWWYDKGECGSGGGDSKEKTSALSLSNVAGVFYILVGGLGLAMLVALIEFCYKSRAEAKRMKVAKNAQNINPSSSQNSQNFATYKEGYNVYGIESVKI
Sequence of Cytochrome P450 2D6 (P10635 whole entry): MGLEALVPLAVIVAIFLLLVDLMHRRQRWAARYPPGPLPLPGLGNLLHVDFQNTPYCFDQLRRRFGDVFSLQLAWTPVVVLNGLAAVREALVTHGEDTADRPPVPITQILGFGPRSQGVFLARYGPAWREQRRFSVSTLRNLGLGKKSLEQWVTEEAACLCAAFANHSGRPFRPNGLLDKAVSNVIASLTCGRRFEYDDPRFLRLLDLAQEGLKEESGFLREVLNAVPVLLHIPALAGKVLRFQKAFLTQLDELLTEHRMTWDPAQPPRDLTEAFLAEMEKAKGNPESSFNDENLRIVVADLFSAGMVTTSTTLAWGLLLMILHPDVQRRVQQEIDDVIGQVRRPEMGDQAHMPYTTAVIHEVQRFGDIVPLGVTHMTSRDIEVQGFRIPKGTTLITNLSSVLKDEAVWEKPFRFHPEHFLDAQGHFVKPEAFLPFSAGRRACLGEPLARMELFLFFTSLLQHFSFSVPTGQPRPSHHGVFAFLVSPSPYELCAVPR
Sequence of Cytochrome P450 2C19 (P33261 whole entry): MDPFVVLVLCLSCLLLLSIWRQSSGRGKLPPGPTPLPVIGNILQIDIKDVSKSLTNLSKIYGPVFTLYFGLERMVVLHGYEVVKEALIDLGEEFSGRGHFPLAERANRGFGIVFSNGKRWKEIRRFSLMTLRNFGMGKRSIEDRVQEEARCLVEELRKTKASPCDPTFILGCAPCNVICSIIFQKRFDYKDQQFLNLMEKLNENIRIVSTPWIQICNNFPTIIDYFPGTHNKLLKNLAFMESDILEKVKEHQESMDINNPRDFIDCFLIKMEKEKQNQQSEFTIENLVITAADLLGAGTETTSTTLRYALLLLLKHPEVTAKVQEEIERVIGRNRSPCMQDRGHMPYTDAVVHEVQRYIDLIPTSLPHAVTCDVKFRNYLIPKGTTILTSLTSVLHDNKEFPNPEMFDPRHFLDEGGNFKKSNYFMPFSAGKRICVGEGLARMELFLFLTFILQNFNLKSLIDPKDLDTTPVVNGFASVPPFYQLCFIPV
Sequence of Cytochrome P450 2C9 (P11712 whole entry): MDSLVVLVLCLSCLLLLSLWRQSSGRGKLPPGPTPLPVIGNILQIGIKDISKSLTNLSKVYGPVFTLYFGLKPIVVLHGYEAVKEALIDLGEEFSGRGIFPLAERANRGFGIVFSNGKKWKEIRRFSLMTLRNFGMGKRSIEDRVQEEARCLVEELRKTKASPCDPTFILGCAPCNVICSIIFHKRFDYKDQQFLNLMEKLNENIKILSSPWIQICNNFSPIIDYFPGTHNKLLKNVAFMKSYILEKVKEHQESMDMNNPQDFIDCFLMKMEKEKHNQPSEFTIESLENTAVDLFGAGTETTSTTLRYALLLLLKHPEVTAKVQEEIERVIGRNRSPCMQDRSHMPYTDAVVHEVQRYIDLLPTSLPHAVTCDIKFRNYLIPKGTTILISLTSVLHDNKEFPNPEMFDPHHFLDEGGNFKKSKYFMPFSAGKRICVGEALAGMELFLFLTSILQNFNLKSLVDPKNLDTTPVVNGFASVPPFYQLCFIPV
Sequence of Cytochrome P450 3A4 (P08684 whole entry): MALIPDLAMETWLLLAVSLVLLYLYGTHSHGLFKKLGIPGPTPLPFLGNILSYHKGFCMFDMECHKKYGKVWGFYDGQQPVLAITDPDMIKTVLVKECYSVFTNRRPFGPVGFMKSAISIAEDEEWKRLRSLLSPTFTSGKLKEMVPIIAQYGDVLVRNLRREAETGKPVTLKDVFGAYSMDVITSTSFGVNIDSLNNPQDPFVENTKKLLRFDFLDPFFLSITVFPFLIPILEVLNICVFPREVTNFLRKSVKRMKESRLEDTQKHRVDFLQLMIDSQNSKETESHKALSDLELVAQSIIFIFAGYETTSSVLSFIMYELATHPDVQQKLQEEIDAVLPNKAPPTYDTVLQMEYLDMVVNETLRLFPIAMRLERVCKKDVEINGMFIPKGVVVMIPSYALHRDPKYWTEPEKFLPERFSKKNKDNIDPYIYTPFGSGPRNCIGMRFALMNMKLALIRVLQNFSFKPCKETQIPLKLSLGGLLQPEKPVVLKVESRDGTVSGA

As a reminder, the CL/F is clearance divided by bioavailability, as obtained after extravascular dosing. A word on the solubility (kinetic): it is the concentration staying in solution when a stock, usually in DMSO, is diluted into the medium. One may read the Cmax as the maximum level reached in the sampled fluid or tissue. For orientation: Papp means the rate of passage across a membrane or cell layer, normalised by area and donor concentration. Broadly, the AUC(0-t) is the area under the concentration-time curve up to a stated or last time point. For orientation: logD means lipophilicity at a set pH, counting ionised and neutral species. Read a low logD as a more hydrophilic compound. As usually defined, the IC50 is the midpoint of a concentration-inhibition curve. A higher IC50 goes with a need for much substance. One may read the EC50 as the midpoint of the concentration-response curve. Turning to `O=C1CCCN1Cc1ccc(-n2nc(C(F)(F)F)c3c2CCOC3)cc1`, the apparent clearance CL/F in [1] stood at 41 mL/min/kg. For the same molecule, the fraction unbound in data set [2] was 0.16. This molecule also yielded a solubility (kinetic) in data set [3] of 215 µg/mL (≈ 588 µM). Further, the Cmax in [4] came to 808 ng/mL. For the same molecule, the “Brain tissue binding (% bound)” value in [5] is given as 87.9%. In addition, the Papp in [6] was determined as 47 ×10⁻⁶ cm/s. The AUC(0-t) in data set [7] amounted to 972 ng·h/mL. The molecule also came in with a logD in data set [8] of 2.4. Besides, the IC50 in data set [9], in data set [11], in data set [13], in data set [14] and in data set [15] was more than 8 µM each time. The Activity in data set [10] turned out to be 138%. Further, the EC50 in data set [12] is 10 µM.

What is called Kp is the ratio of the level in a tissue or fluid to that in plasma or blood. The molecule `O=S1(=O)CCCN1Cc1ccc(-n2nc(C(F)(F)F)c3c2CCCC3)cc1` had a CL/F in data set [16] of 41 mL/min/kg. In addition, in [17], the logD turned out to be 3.3. Besides, the fraction unbound in [2] was 0.032. The molecule further returned a solubility (kinetic) in data set [3] of 12 µg/mL (≈ 30 µM). The “Brain tissue binding (% bound)” value in data set [5] is 99.5%. Besides, in data set [18], the Kp was 2.5. For the same molecule, the Papp in [6] was 40 ×10⁻⁶ cm/s. Moreover, the Activity in [10] was found to be 118%. In addition, the highest level in data set [19] (Cmax) was 136 ng/mL. This molecule registered an AUC(0-t) in [20] of 364 ng·h/mL. The EC50 in data set [12] is 10 µM. Also, the IC50 in data set [21] is more than 10 µM.

Molecule `CS(=O)(=O)NCc1ccc(-n2nc(C(F)(F)F)c3c2CCCC3)cc1` registered a CL/F in data set [16] of 43 mL/min/kg. Further, the logD in [17] was 2.5. Moreover, the fraction unbound in data set [2] was 0.021. In data set [22], the Drug uptake came out at 5074 ng/g. Also, the kinetic solubility in data set [3] was 103 µg/mL (≈ 276 µM). Also, the “Brain tissue binding (% bound)” value in data set [5] is 99.2%. The same molecule showed a Kp in [18] of 1.6. For the same molecule, in data set [6], the Papp turned out to be 33.5 ×10⁻⁶ cm/s. Further, the results for the Activity in data set [10] and in data set [23] were 112% and “Non-toxic”, respectively. In data set [19], this molecule displayed a Cmax of 197 ng/mL. Besides, in data set [20], the AUC(0-t) was 416 ng·h/mL. Also, in [12], the EC50 is 7.94 µM. Besides, the IC50 in data set [21] was more than 10 µM.

`O=C(c1ccc(-n2nc(C(F)(F)F)c3c2CCCC3)cc1)N1CCOCC1` gave a CL/F in data set [16] of 14 mL/min/kg. Moreover, the logD in [17] is 3.1. The fraction unbound in data set [2] was 0.026. In addition, the Drug uptake in [22] is given as 7168 ng/g. In addition, in data set [3], the kinetic solubility was 123 µg/mL (≈ 324 µM). Further, the “Brain tissue binding (% bound)” value in data set [5] worked out at 96.8%. In addition, the Kp in [18] was 1.2. In addition, in data set [24], the outcome was inactive. For the same molecule, in [6], the Papp was determined as 45.5 ×10⁻⁶ cm/s. For the same molecule, the Activity in data set [10] is 81%; in data set [23] it was “Non-toxic”. Besides, in [19], the Cmax came out at 586 ng/mL. The AUC(0-t) in [20] was found to be 1980 ng·h/mL. The EC50 in data set [12] is more than 20 µM. The IC50 in data set [21] is more than 10 µM.

For `CN(Cc1ccc(-n2nc(C(F)(F)F)c3c2CCCC3)cc1)S(C)(=O)=O`, the logD in data set [17] was determined as 3.3. This molecule displayed a solubility (kinetic) in data set [3] of 15 µg/mL (≈ 38.7 µM). The Activity in data set [10] was 102%. In addition, the EC50 in data set [12] is 20 µM. The IC50 in data set [21] is more than 10 µM.
